Values belong to the molecule of their own block, whether it stands above or below them.
Tests used:
[1] = system: VEGF/VEGFR2/KDR interaction; experiment: BIAcore competition: binding of free VEGF to immobilized sKDR/Fc chimera; set-up: species or system human; conditions: 45 nM VEGF injected for 4 min., peptide 300 μM; data not shown
Method in brief: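 sKDR/Fc (20 µg/ml in 10 mM sodium acetate, pH 5.3) was amine-coupled to an EDC/NHS-activated CM5 chip (~0.06 pmol/mm2), then ethanolamine-neutralized. VEGF (45 nM) was injected for 4 min with or without 300 µM test peptide. Response (RU) was read at end of injection and plotted as percentage of maximal bound analyte.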

FGF2/FGFR1 interaction = FGF2/FGFR1 interaction (Homo sapiens, UniProt P09038); experiment: BIAcore competition: binding of free FGF2 to immobilized sFGFR1; conditions: FGF2 50 nM, sFGFR1(IIIc)/Fc chimera-coated BIAcore sensor chip; for effect on binding of FGF2 to immobilized sFGFR1(IIIc)/Fc chimera: peptide 1.0 μM
FGF2/FGFR1 interaction, sequence (P09038 134-288): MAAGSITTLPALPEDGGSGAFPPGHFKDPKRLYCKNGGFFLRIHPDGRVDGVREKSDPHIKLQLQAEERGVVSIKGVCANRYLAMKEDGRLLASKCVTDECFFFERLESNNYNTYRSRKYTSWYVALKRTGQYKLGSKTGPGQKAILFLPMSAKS

endothelial GM7373 cells = experiment: GM7373 cell proliferation triggered by different mitogenic stimuli; assay type: cell-based, bovine
FGF2 = experiment: STD NMR analysis of peptide/FGF2 interaction; assay type: binding, human; conditions: STD NMR in the presence of 50 μM FGF2, reducing conditions; result in words
Method in brief: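 500 MHz STD NMR used 50 µM FGF2 plus 1.9 mM peptide in 30 mM phosphate (95% D2O), 8 mM DTT, 40 mM NaCl, pH 6.8. Saturation lasted 3 s, with a 30 ms T1ρ filter and 192 transients. Off-resonance reference minus saturated spectrum gave STD; the factor is ISTD/I0. A peptide-only control was run. Titrations spanned 1:10–1:100 FGF2:peptide at 280 K.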

[2] = biological target: Fibroblast growth factor-2 (human); experiment: SPR

- binding of VEGF to immobilized sKDR/Fc chimera [1]: did not prevent
- binding of FGF2 to immobilized FGFR1 ID50 (FGF2/FGFR1 interaction): 30 µM
- effect on binding of FGF2 to immobilized sFGFR1(IIIc)/Fc chimera (FGF2/FGFR1 interaction): significantly inhibits
Molecule: Ac-ARPCA-NH2
- GM7373 cell proliferation triggered by FGF2 (endothelial GM7373 cells; FGF2 0.55 nM, peptide 66 μM, 0.4% FCS, 24 hrs, cell counting, triplicate): inhibits
- GM7373 cell proliferation triggered by FGF8b (endothelial GM7373 cells; FGF8b 1.66 nM, peptide 66 μM, 24 hrs, cell counting, triplicate): inhibits

- FGF2 binding deduced from STD spectrum (FGF2): reduced STD amplification factor
- effect on binding of FGF2 to immobilized sFGFR1(IIIc)/Fc chimera (FGF2/FGFR1 interaction): No effect
Molecule: Ac-ARPSA-NH2
- inhibition of GM7373 cell proliferation, any mitogen (endothelial GM7373 cells; FGF2, FGF1, FGF8b, VEGF, EGF, DAG, TPA or 10% FCS, control peptide): No inhibition

- FGF2 binding deduced from STD spectrum (FGF2): still able to bind FGF2
Molecule: Ac-GRPCA-NH2

- FGF2 binding deduced from STD spectrum (FGF2): absence of STD signals
Molecule: Ac-ARPCG-NH2

- FGF2 binding deduced from STD spectrum (FGF2): absence of STD signals
Molecule: H-ARPCA-NH2

- IC50 [2]: 500 µM
B1: PTX3-(100-113) peptide Ac-…-NH2 (peptide)
peptide: Ac-ARPCAPGAPAEARL-NH2

- IC50 [2]: > 3000 µM
B2: Ac-ARACA-NH2 (peptide)
peptide: Ac-ARACA-NH2

- IC50 [2]: 1000 µM
B3: Ac-ARPCG-NH2 (peptide)
peptide: Ac-ARPCG-NH2

- IC50 [2]: 1000 µM
B4: Ac-PARAC-NH2, scrambled pentapeptide (peptide)
peptide: Ac-PARAC-NH2

- IC50 [2]: 300 µM
B5: PTX3-(97-107) peptide Ac-…-NH2 (peptide)
peptide: Ac-ESLARPCAPGA-NH2

- IC50 [2]: 2000 µM
B6: H-ARPCA-NH2, non-acetylated pentapeptide (peptide)
peptide: H-ARPCA-NH2

- IC50 [2]: 800 µM
B7: Ac-APCRA-NH2, partially scrambled pentapeptide (peptide)
peptide: Ac-APCRA-NH2

- IC50 [2]: 80 µM
B8: Ac-GRPCA-NH2 (peptide)
peptide: Ac-GRPCA-NH2

- IC50 [2]: > 3000 µM
B9: Ac-ARPSA-NH2 (peptide)
peptide: Ac-ARPSA-NH2

- IC50 [2]: > 3000 µM
B10: Ac-ALPCA-NH2 (peptide)
peptide: Ac-ALPCA-NH2

- IC50 [2]: 2000 µM
B11: PTX3-(104-113) peptide Ac-…-NH2 (peptide)
peptide: Ac-APGAPAEARL-NH2

- IC50 [2]: 300 µM
B12: PTX3-(97-110) peptide Ac-…-NH2 (peptide)
peptide: Ac-ESLARPCAPGAPAE-NH2

- IC50 [2]: > 3000 µM
B13: Ac-ARPMA-NH2 (peptide)
peptide: Ac-ARPMA-NH2

- IC50 [2]: > 3000 µM
B14: Ac-GRPCG-NH2 (peptide)
peptide: Ac-GRPCG-NH2

- IC50 [2]: > 3000 µM
B15: Ac-ARPVA-NH2 (peptide)
peptide: Ac-ARPVA-NH2

Source: PMC3823002 (Journal of Cellular and Molecular Medicine, 2009)
